According to ChEMBL document CHEMBL1142422, “Affinity purification and characterization of a key enzyme responsible for circadian rhythmic control of nyctinasty in Lespedeza cuneata L” (Bioorg Med Chem, 2008):
Each block holds one molecule with its values, some of them ahead of it. Active and inactive are the calls of the source. The rule behind the calls is not given here.

Columns and labels:
[1] = Binding affinity to leaf opening factor beta-glucosidase relative to potassium lespedezate; parameters: unit not given here
How it was run: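 Purified LOFG was added to 25 mM acetate pH 4.5 containing 1 mM of each substrate analog, preincubated at 37 °C. The mixture was incubated 2 h at 37 °C, then stopped with 0.1 M Tris-HCl pH 9.0, bringing the pH to 8.0. The released aglycon was quantified by RP-HPLC, and activity was expressed relative to potassium lespedezate.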

[2] = Activity of leaf opening factor beta-glucosidase at pH 4.5
How it was run: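 Purified leaf-opening factor β-glucosidase (LOFG) from L. cuneata leaves, assayed in 25 mM acetate pH 4.5 with potassium lespedezate at four substrate levels. The semicarbazone of the released α-keto acid was trapped with 1 mM semicarbazide and quantified by RP-HPLC after 2 h at 37 °C. Km was taken from a Lineweaver–Burk plot.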

Prunus dulcis = experiment: Inhibition of Almond beta-glucosidase in acetate buffer at pH 5.0 at 1 mM
How it was run: (§1)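 Commercial glycosidases were preincubated with varied inhibitor amounts for 15 min at 37 °C in 50 mM acetate buffer: pH 5.0 for the β-glucosidases and β-galactosidase, pH 6.8 for α-glucosidase. The matching p-nitrophenyl glycoside was then added, and the reaction was stopped with 0.5 M Na2CO3. p-Nitrophenol was read at 405 nm. Ki came from Lineweaver–Burk plots, and percent inhibition was also scored at 1 mM inhibitor.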

[3] = Inhibition of Aspergillus niger beta-glucosidase in acetate buffer at pH 5.0; how it was run: as §1
[4] = target: T1, Beta-galactosidase (Aspergillus oryzae) (UniProt Q2U7N3); experiment: Inhibition of Aspergillus oryzae beta-galactosidase in acetate buffer at pH 5.0 at 1 mM; how it was run: as §1
T1 sequence (whole entry): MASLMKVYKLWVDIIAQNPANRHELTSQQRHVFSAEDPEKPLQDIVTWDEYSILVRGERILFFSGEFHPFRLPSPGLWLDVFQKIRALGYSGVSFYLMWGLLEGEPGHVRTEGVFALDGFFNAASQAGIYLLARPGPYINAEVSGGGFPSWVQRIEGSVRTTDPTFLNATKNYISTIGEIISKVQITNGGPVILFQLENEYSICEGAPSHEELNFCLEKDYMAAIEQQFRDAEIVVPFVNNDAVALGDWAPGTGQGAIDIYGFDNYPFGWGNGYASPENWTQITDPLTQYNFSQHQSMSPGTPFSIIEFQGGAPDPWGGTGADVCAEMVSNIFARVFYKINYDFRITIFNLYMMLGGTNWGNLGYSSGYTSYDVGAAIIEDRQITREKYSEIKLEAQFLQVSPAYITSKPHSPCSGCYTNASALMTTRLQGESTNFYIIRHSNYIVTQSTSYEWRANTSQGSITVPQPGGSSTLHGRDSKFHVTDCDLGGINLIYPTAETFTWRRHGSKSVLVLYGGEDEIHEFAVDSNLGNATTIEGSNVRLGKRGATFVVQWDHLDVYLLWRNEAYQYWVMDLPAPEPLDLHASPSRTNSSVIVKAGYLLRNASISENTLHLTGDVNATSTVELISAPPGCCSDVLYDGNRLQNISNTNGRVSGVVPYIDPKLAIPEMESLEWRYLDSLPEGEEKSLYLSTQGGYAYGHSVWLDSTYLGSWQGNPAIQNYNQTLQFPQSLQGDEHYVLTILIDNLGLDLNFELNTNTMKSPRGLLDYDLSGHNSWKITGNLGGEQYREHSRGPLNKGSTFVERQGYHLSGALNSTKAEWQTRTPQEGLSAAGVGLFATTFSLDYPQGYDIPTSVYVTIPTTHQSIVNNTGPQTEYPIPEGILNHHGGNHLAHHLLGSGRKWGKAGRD

[5] = test system: Geobacillus stearothermophilus; experiment: Inhibition of Bacillus stearothermophilus alpha-glucosidase in acetate buffer at pH 6.8 at 1 mM; how it was run: as §1
[6] = Inhibition of Aspergillus niger beta-glucosidase in acetate buffer at pH 6.0
[7] = Inhibition of Aspergillus niger beta-glucosidase in acetate buffer at pH 4.5
How it was run: (§2)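 Aspergillus niger β-glucosidase was preincubated with inhibitor for 15 min at 37 °C before the p-nitrophenyl glucoside was added. Buffers were 25 mM acetate at pH 4.5–5.5 and 25 mM Bis-Tris at pH 6.0. The reaction was stopped with 0.5 M Na2CO3, and released p-nitrophenol was read at 405 nm. Ki was derived from Lineweaver–Burk plots.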

[8] = Inhibition of Aspergillus niger beta-glucosidase in acetate buffer at pH 5.5; how it was run: as §2

Activity [1]: 0
Compound: O=C(O)/C(=C/c1ccc(O)cc1)O[C@@H]1O[C@H](CO)[C@H](O)[C@H](O)[C@H]1O

Km [2]: 548 µM
Compound: O=C(O)/C(=C\c1ccc(O)cc1)O[C@@H]1O[C@H](CO)[C@@H](O)[C@H](O)[C@H]1O

Activity [1]: 0
Compound: O=C(O)/C(=C/c1ccc(O)cc1)O[C@@H]1O[C@H](CO)[C@@H](O)[C@H](O)[C@H]1O

Activity [1]: 26
Compound: O=C(O)C(Cc1ccc(O)cc1)O[C@@H]1O[C@H](CO)[C@@H](O)[C@H](O)[C@H]1O (stereo partly drawn)

Activity [1]: 0
Compound: O=C(O)/C(=C\c1ccc(O)cc1)O[C@@H]1O[C@H](CO)[C@H](O)[C@H](O)[C@H]1O

Activity [1]: 113
Compound: OC/C(=C\c1ccc(O)cc1)N[C@@H]1O[C@H](CO)[C@@H](O)[C@H](O)[C@H]1O

inhibition (Prunus dulcis): < 90% | Ki [3]: 1300 nM | Activity [4]: inactive | Activity [5]: inactive | Ki [6]: 4120 nM | Ki [7]: 3500 nM | Ki [8]: 1330 nM
Compound: OCC(=Nc1ccc(O)cc1)N[C@@H]1O[C@H](CO)[C@@H](O)[C@H](O)[C@H]1O
